Reference: ChEMBL document CHEMBL1155883, “5-Alkyl-6-benzyl-2-(2-oxo-2-phenylethylsulfanyl)pyrimidin-4(3H)-ones, a series of anti-HIV-1 agents of the dihydro-alkoxy-benzyl-oxopyrimidine family with peculiar structure-activity relationship profile” (J Med Chem, 2008)

Assays:
[1] = test system: Human immunodeficiency virus type 1 reverse transcriptase (Human immunodeficiency virus 1), Q72547 [K103N]
[2] = test system: Human immunodeficiency virus 1; test: Resistance index, ratio of ID50 for reverse transcriptase L100I mutant to IC50 for wild-type HIV1 reverse transcriptase
In short: (§1)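 Recombinant wt and K103N, L100I or Y181I HIV-1 RT (>95% pure), 2-4 nM. RNA-dependent DNA polymerase assay on 0.5 µg poly(rA)/oligo(dT) 10:1 (0.3 µM 3'-OH ends) with 10 µM [3H]-dTTP and 8% final DMSO. Aliquots taken every 2 min. Inhibitor range 0.2-5× ID50, fitted to a noncompetitive model. Fold resistance is mutant ID50 divided by wt ID50.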

[3] = test system: Human immunodeficiency virus type 1 reverse transcriptase (Human immunodeficiency virus 1), Q72547 [Y181I]
[4] = test system: Human immunodeficiency virus 1; test: Resistance index, ratio of ID50 for reverse transcriptase Y181I mutant to IC50 for wild-type HIV1 reverse transcriptase
In short: as §1

[5] = test system: Human immunodeficiency virus 1; test: Antiviral activity against HIV1 isolates with reverse transcriptase K103N mutation in human MT4 cells assessed as inhibition of virus-induced cytopathogenicity by MTT assay; format: functional, organism-based; conditions: Human immunodeficiency virus 1, MT4
In short: (§2)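 MT-4 lymphoid cells infected with HIV-1 carrying RT K103N, Y181C or Y188L, in the presence of different drug concentrations. Viable cells counted at day 5 postinfection by MTT colorimetric assay. EC50 is the concentration that inhibits 50% of the HIV-induced cytopathic effect.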

[6] = Selectivity index, ratio of CC50 for human MT4 cells to EC50 for HIV1 NL4-3; format: toxicity, cell-based; conditions: read-out: Ratio CC50/EC50
In short: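 Computed as CC50/EC50. CC50 comes from MTT viability of mock-infected MT-4 cells and EC50 from MTT protection of NL4-3-infected MT-4 cells, both read at day 5.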

[7] = test system: Human immunodeficiency virus type 1 reverse transcriptase (Human immunodeficiency virus 1), Q72547 [L100I]
[8] = test system: Human immunodeficiency virus 1; test: Antiviral activity against HIV1 NL4-3 in human MT4 cells assessed as inhibition of virus-induced cytopathogenicity by MTT assay; format: functional, organism-based; conditions: Human immunodeficiency virus 1, NL4-3, MT4
In short: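 MT-4 lymphoid cells infected with wild-type HIV-1 NL4-3 in the presence of a range of compound concentrations. Viable cells were counted by MTT colorimetric read-out at day 5 post-infection. EC50 is the concentration giving 50% protection from virus-induced cytopathic effect. Means ± SD from at least two or three experiments.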

[9] = test system: Human immunodeficiency virus 1; test: Resistance index, ratio of EC50 for drug-resistant HIV1 isolate with reverse transcriptase K103N mutation to EC50 for wild type HIV1 NL4-3; format: functional
In short: (§3)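 Fold resistance is the EC50 against the K103N, Y181C or Y188L mutant strain divided by the EC50 against wt NL4-3. Each EC50 is from MT-4 cells infected in the presence of different drug concentrations, with viability read by MTT at day 5 postinfection.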

[10] = test system: Human immunodeficiency virus 1; test: Antiviral activity against HIV1 isolates with reverse transcriptase Y188L mutation in human MT4 cells assessed as inhibition of virus-induced cytopathogenicity by MTT assay; format: functional, organism-based; conditions: Human immunodeficiency virus 1, MT4
In short: as §2

[11] = test system: Human immunodeficiency virus 1; test: Resistance index, ratio of EC50 for drug-resistant HIV1 isolate with reverse transcriptase Y181C mutation to EC50 for wild type HIV1 NL4-3; format: functional
In short: as §3

[12] = test system: Human immunodeficiency virus 1; test: Antiviral activity against HIV1 isolates with reverse transcriptase Y181C mutation in human MT4 cells assessed as inhibition of virus-induced cytopathogenicity by MTT assay; format: functional, organism-based; conditions: Human immunodeficiency virus 1, MT4
In short: as §2

[13] = biological target: Human immunodeficiency virus type 1 reverse transcriptase (Human immunodeficiency virus 1) (UniProt Q72547)
[14] = test system: Human immunodeficiency virus 1; test: Resistance index, ratio of ID50 for reverse transcriptase K103N mutant to IC50 for wild-type HIV1 sreverse transcriptase
In short: as §1

[15] = Cytotoxicity against human MT4 cells by MTT assay; format: cell-based
In short: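 Mock-infected MT-4 cells were exposed to a range of compound concentrations. Viability was read by MTT at day 5. CC50 is the concentration that kills 50% of uninfected cells. The top concentration was limited by compound precipitation in culture medium. Means ± SD from at least two or three experiments.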

[16] = test system: Human immunodeficiency virus 1; test: Resistance index, ratio of EC50 for drug-resistant HIV1 isolate with reverse transcriptase Y188L mutation to EC50 for wild type HIV1 NL4-3; format: functional
In short: as §3

SMILES | ID50 [1] [µM] | Ratio [2] | ID50 [3] [µM] | Ratio [4] | EC50 [5] [µM] | selectivity ratio [6] | ID50 [7] [µM] | EC50 [8] [µM] | Ratio EC50 [9] | EC50 [10] [µM] | Ratio EC50 [11] | EC50 [12] [µM] | ID50 [13] [µM] | Ratio [14] | CC50 [15] [µM] | Ratio EC50 [16]
CCc1c(Cc2c(F)cccc2F)nc(SCC(=O)c2ccccc2)[nH]c1=O | 3.7 | 126 | 0.82 | 19 | 1.3 | 4670 | 5.4 | 0.012 | 108 | > 56 | 17 | 0.2 | 0.043 | 86 | 56 | 
CCc1c(Cc2c(F)cccc2Cl)nc(SCC(=O)c2ccc(F)cc2)[nH]c1=O | 1.64 | 170 | 0.38 | 12 | 4.14 | > 11400 | 5.6 | 0.005 | 828 | > 57 | 386 | 1.93 | 0.033 | 50 | > 57 | 
COc1ccc(C(=O)CSc2nc(Cc3c(F)cccc3F)c(C(C)C)c(=O)[nH]2)cc1 | 37.3 |  | > 40 |  | 17.5 | 16500 | > 40 | 0.002 | 8750 | 14.7 | 33 | 0.067 | 0.026 | 1440 | 33 | 7350
Cc1c(Cc2c(F)cccc2F)nc(SCC(=O)c2ccccc2)[nH]c1=O | 10.4 | 38 | 1.68 | 5 | 19 | 4330 | 12.7 | 0.015 | 1267 | > 65 | 35 | 0.52 | 0.33 | 32 | 65 | 
CCc1c(Cc2c(F)cccc2F)nc(SCC(=O)c2ccc(F)cc2)[nH]c1=O | 3.65 | 113 | 0.51 | 8 | 5.14 | > 3160 | 6.9 | 0.019 | 270 | > 60 | 38 | 0.72 | 0.061 | 60 | > 60 | 
CCc1c(Cc2c(Cl)cccc2Cl)nc(SCC(=O)c2ccc(OC)cc2)[nH]c1=O | 0.48 | 105 | 0.14 | 6 | > 54 | > 16 | 2.42 | 3.3 |  | > 54 | 7 | 24.1 | 0.023 | 21 | > 54 | 
Cc1ccnc2c1NC(=O)c1cccnc1N2C1CC1 [NEVIRAPINE] |  | 22 |  | 87 | 4.96 | > 54 |  | 0.13 | 38 | > 7 |  | > 7 |  | 17 | > 7 | 
COc1ccc(CSc2nc(Cc3c(Cl)cccc3Cl)c(C)c(=O)[nH]2)cc1 |  |  |  | 37500 |  | 4570 |  |  | 671 | > 32 |  |  |  | 25500 | 32 | 
COc1ccc(CCSc2nc(Cc3c(Cl)cccc3Cl)c(C)c(=O)[nH]2)cc1 |  |  |  | 58 |  | > 407000 |  | < 0.00014 | 6214 |  |  |  |  | 123 | > 57 | 49286
CCc1c(Cc2c(F)cccc2Cl)nc(SCC(=O)c2ccc(OC)cc2)[nH]c1=O | > 40 | 414 | > 40 |  | 4.16 | > 550 | 2.9 | 0.02 | 208 | > 11 | 42 | 0.84 | 0.007 |  | > 11 | 
Cc1c(Cc2c(F)cccc2Cl)nc(SCC(=O)c2ccccc2)[nH]c1=O | 23 | 275 | 1.2 | 100 | 9.48 | > 267 | 3.3 | 0.045 | 211 | > 12 | 37 | 1.68 | 0.012 | 1920 | > 12 | 
Cc1c(Cc2c(F)cccc2Cl)nc(SCC(=O)c2ccc(F)cc2)[nH]c1=O | 5.35 | 49 | 0.7 | 4 | 8.72 | > 29500 | 8.8 | 0.002 | 4360 | > 59 | 140 | 0.28 | 0.18 | 30 | > 59 | 
CC(C)c1c(Cc2c(F)cccc2F)nc(SCC(=O)c2ccccc2)[nH]c1=O | 1.58 | 600 | > 40 |  | 4.46 | > 30000 | 4.8 | 0.002 | 2230 | > 60 | 120 | 0.24 | 0.008 | 198 | > 60 | 
